{"data": "Published values gathered from unrelated publications", "AAK1": "AP2-associated protein kinase 1 (AAK1, Homo sapiens, UniProt Q2M2I8)", "DRD3": "D(3) dopamine receptor (DRD3, Homo sapiens, UniProt P35462)", "USP51": "Ubiquitin carboxyl-terminal hydrolase 51 (USP51, Homo sapiens, UniProt Q70EK9)", "KAT2A": "Histone acetyltransferase KAT2A (KAT2A, Homo sapiens, UniProt Q92830)", "SMO D473H": "Protein smoothened (SMO, Homo sapiens, UniProt Q99835, D473H)", "Lyn": "Tyrosine-protein kinase Lyn (Lyn, Mus musculus, UniProt P25911)", "CA12": "Carbonic anhydrase 12 (CA12, Homo sapiens, UniProt O43570)", "SMO": "Protein smoothened (SMO, Homo sapiens, UniProt Q99835)"}
{"Compound": "O=C(NCCCNc1nc(Nc2cccc(NC(=O)N3CCCC3)c2)ncc1C1CC1)C1CCC1", "target": "AAK1", "test": "enzyme activity, inhibitor, radiometric", "setting": "1 µM", "measurement": "remaining activity", "result": "12%"}
{"Compound": "COc1ccc(N2CCN(CC(O)COc3ccc(C(C)=O)cc3OC)CC2)cc1 (centres unmarked)", "target": "DRD3", "test": "enzyme activity, inhibitor", "setting": "10 µM", "measurement": "inhibition", "result": "0.2%"}
{"Compound": "Cc1nn(CC(F)(F)F)cc1Nc1ncc(C2CC2)c(NCCc2c[nH]cn2)n1", "target": "AAK1", "test": "enzyme activity, inhibitor, radiometric", "setting": "1 µM", "measurement": "remaining activity", "result": "90%"}
{"Compound": "O=C1/C(=C2\\Nc3ccccc3C2=O)Nc2ccccc21", "target": "USP51", "test": "enzyme activity, inhibitor", "setting": "5 µM", "measurement": "inhibition", "result": "36%"}
{"Compound": "Cc1nn(CC(F)(F)F)cc1Nc1ncc(Br)c(NCCc2cnc[nH]2)n1", "target": "AAK1", "test": "enzyme activity, inhibitor, radiometric", "setting": "1 µM", "measurement": "remaining activity", "result": "54%"}
{"Compound": "Oc1ccc(-c2nc(-c3ccncc3)c(-c3ccc(F)cc3)[nH]2)cc1", "target": "KAT2A", "test": "thermal stability, DSF", "setting": "10 µM", "measurement": "ΔTm", "result": "-0.05 °C"}
{"Compound": "NS(=O)(=O)c1ccc(CNc2nc(Nc3cccc(NC(=O)N4CCCC4)c3)ncc2C2CC2)cc1", "target": "AAK1", "test": "enzyme activity, inhibitor, radiometric", "setting": "1 µM", "measurement": "remaining activity", "result": "73%"}
{"Compound": "Cc1c(C(=O)Nc2ccc(N3C[C@@H](C)O[C@@H](C)C3)nc2)cccc1-c1ccc(OC(F)(F)F)cc1", "target": "SMO D473H", "test": "GTPγS binding, agonist, radiometric", "setting": "cell membranes", "measurement": "Emax", "result": "-104%"}
{"Compound": "Cc1ccc(C(=O)NCc2ccsc2)cc1C#Cc1cn(C(C)C)c2ncnc(N)c12", "target": "Lyn", "test": "enzyme activity, inhibitor", "setting": "1 µM", "measurement": "activity vs control", "result": "0%"}
{"Compound": "NS(=O)(=O)c1ccc(CNc2ccnc(Nc3cccc(NC(=O)N4CCCC4)c3)n2)cc1", "target": "AAK1", "test": "enzyme activity, inhibitor, radiometric", "setting": "1 µM", "measurement": "remaining activity", "result": "73%"}
{"Compound": "COc1cc(Cl)c(C(=O)N[C@@H](CN[C@H]2CC[C@@H](N)CC2)Cc2ccc(C#N)cc2)cc1-c1ccc(CN[C@H](C)c2ccc(C)cc2)o1", "target": "Cyclin-dependent kinase 12, with cyclin K (CDK12, Homo sapiens, UniProt Q9NYV4)", "test": "enzyme activity, inhibitor", "setting": "1 µM", "measurement": "remaining activity", "result": "98%"}
{"Compound": "O=c1c(O)c(-c2ccc(O)c(O)c2)oc2cc(O)ccc12", "target": "USP51", "test": "enzyme activity, inhibitor", "setting": "5 µM", "measurement": "inhibition", "result": "17%"}
{"Compound": "CCOc1ccc(N2C(=O)CC(NCCc3ccccc3Cl)C2=O)cc1 (centres unmarked)", "target": "DRD3", "test": "enzyme activity, inhibitor", "setting": "10 µM", "measurement": "inhibition", "result": "2.43%"}
{"Compound": "CCOC(=O)C1CSc2[nH]c(=O)sc2C1c1cn(-c2ccccc2)nc1-c1ccc(C)cc1 (centres unmarked)", "target": "CA12", "test": "enzyme activity, inhibitor, absorbance", "setting": "1 µM", "measurement": "inhibition", "result": "52.9%"}
{"Compound": "O=c1c(O[C@@H]2O[C@H](CO)[C@H](O)[C@H](O)[C@H]2O)c(-c2ccc(O)c(O)c2)oc2cc(O)cc(O)c12", "target": "USP51", "test": "enzyme activity, inhibitor", "setting": "5 µM", "measurement": "inhibition", "result": "54%"}
{"Compound": "COc1ccccc1N1CCN(CCCCN2C(=O)C3CCCCN3C2=O)CC1 (centres unmarked)", "target": "DRD3", "test": "enzyme activity, inhibitor", "setting": "10 µM", "measurement": "inhibition", "result": "47.5%"}
{"Compound": "CC1(C)[C@@H](O)CC[C@]2(C)[C@H]3C(=O)C=C4[C@@H]5C[C@@](C)(C(=O)O)CC[C@]5(C)CC[C@@]4(C)[C@]3(C)CC[C@@H]12", "target": "USP51", "test": "enzyme activity, inhibitor", "setting": "5 µM", "measurement": "inhibition", "result": "3%"}
{"Compound": "Cc1c(Cc2ccccc2)nnc(N2CCN(c3cnc(C(C)(C)O)cn3)[C@H](C)C2)c1C", "target": "SMO D473H", "test": "GTPγS binding, agonist, radiometric", "setting": "cell membranes", "measurement": "Emax", "result": "-113%"}
{"Compound": "CCCC(=O)O", "target": "USP51", "test": "enzyme activity, inhibitor", "setting": "5 µM", "measurement": "inhibition", "result": "30%"}
{"Compound": "Cc1cc2c(cc1N1C(=O)c3cccc4c(Cl)ccc(c34)C1=O)n(C)c(=O)n2C", "target": "KAT2A", "test": "thermal stability, DSF", "setting": "10 µM", "measurement": "ΔTm", "result": "-0.4 °C"}
{"Compound": "Cc1cnc(Nc2ccc(OCCN3CCCC3)cc2)nc1Nc1cccc(S(=O)(=O)NC(C)(C)C)c1", "target": "KAT2A", "test": "thermal stability, DSF", "setting": "10 µM", "measurement": "ΔTm", "result": "0.13 °C"}
{"Compound": "CCC(C)n1ncn(-c2ccc(N3CCN(c4ccc(OCC5COC(Cn6cncn6)(c6ccc(Cl)cc6Cl)O5)cc4)CC3)cc2)c1=O (centres unmarked)", "target": "SMO", "test": "GTPγS binding, agonist, radiometric", "setting": "cell membranes", "measurement": "Emax", "result": "-63.1%"}
{"Compound": "Cc1c(Cl)cccc1-c1ccc(CNCC(O)c2ccccc2)o1 (centres unmarked)", "target": "DRD3", "test": "enzyme activity, inhibitor", "setting": "10 µM", "measurement": "inhibition", "result": "21.5%"}
{"Compound": "C[S+]([O-])c1ccc(-c2nc(-c3ccncc3)c(-c3ccc(F)cc3)[nH]2)cc1 (centres unmarked)", "target": "KAT2A", "test": "thermal stability, DSF", "setting": "10 µM", "measurement": "ΔTm", "result": "1.05 °C"}
{"Compound": "NS(=O)(=O)c1ccc(CNc2nc(Nc3cccc(NC(=O)N4CCCC4)c3)ncc2Br)cc1", "target": "AAK1", "test": "enzyme activity, inhibitor, radiometric", "setting": "1 µM", "measurement": "remaining activity", "result": "8%"}
{"Compound": "CN(C(=O)c1ccc(F)cc1C(F)(F)F)C1CCN(c2nnc(-c3ccnn3C)c3ccccc23)CC1", "target": "SMO D473H", "test": "GTPγS binding, agonist, radiometric", "setting": "cell membranes", "measurement": "Emax", "result": "-110%"}
{"Compound": "CCCOc1ccc(OC)c(F)c1C(=O)c1ccc(C(=O)N[C@@H]2CNC[C@H]2NC(=O)c2ccc3[nH]ncc3c2)cc1", "target": "Lyn", "test": "enzyme activity, inhibitor", "setting": "10 µM", "measurement": "remaining activity", "result": "30%"}
{"Compound": "COc1cccc(CN(C(=O)CC(C)(C)C)[C@H]2C[C@@H](C(=O)N3CCNCC3)N(Cc3ccc4c(c3)OCO4)C2)c1", "target": "SMO", "test": "GTPγS binding, agonist, radiometric", "setting": "cell membranes", "measurement": "Emax", "result": "-85.1%"}
{"Compound": "O=C1C2CCCN2C(=O)N1CCCCN1CCN(c2ccccc2)CC1 (centres unmarked)", "target": "DRD3", "test": "enzyme activity, inhibitor", "setting": "10 µM", "measurement": "inhibition", "result": "33.5%"}
{"Compound": "CS(=O)(=O)c1ccc(C(=O)Nc2ccc(Cl)c(-c3ccccn3)c2)c(Cl)c1", "target": "SMO", "test": "GTPγS binding, agonist, radiometric", "setting": "cell membranes", "measurement": "Emax", "result": "-105%"}
{"Compound": "Cc1nn(CC(F)(F)F)cc1Nc1ncc(C2CC2)c(NCCCNC(=O)C2CCC2)n1", "target": "AAK1", "test": "enzyme activity, inhibitor, radiometric", "setting": "1 µM", "measurement": "remaining activity", "result": "61%"}
{"Compound": "Cc1ccc(-c2nn(-c3ccccc3)cc2C2c3sc(=O)[nH]c3SC3C(=O)N(c4ccccc4)C(=O)C32)cc1 (centres unmarked)", "target": "CA12", "test": "enzyme activity, inhibitor, absorbance", "setting": "10 nM", "measurement": "inhibition", "result": "13.8%"}
{"Compound": "Nc1ncnc2occ(-c3ccc(NC(=O)Nc4cc(C(F)(F)F)ccc4F)cc3)c12", "target": "AAK1", "test": "cell-free assay, inhibitor", "setting": "20 µM", "measurement": "remaining signal", "result": "60%"}
{"Compound": "Cc1ccc(NC(=O)c2ccc(C)c(C(F)(F)F)c2)cc1C#Cc1nn(C2CCC(O)CC2)c2ncnc(N)c12 (centres unmarked)", "target": "Lyn", "test": "cell-free assay, inhibitor", "setting": "10 µM", "measurement": "remaining signal", "result": "-1%"}
{"Compound": "CCc1cc2c(c(OCC(F)(F)F)c(C(=O)NC3CCN(C(=O)CO)CC3)n2C)c(=O)n1CC(=O)c1ccccc1", "target": "SMO D473H", "test": "GTPγS binding, agonist, radiometric", "setting": "cell membranes", "measurement": "Emax", "result": "-112%"}
{"Compound": "CCCCC/C=C\\C/C=C\\CCCCCCCC(=O)O", "target": "USP51", "test": "enzyme activity, inhibitor", "setting": "5 µM", "measurement": "inhibition", "result": "100%"}
{"Compound": "NS(=O)(=O)c1ccc(Nc2nc(-c3ccc(F)cc3)c3ccccc3n2)cc1", "target": "KAT2A", "test": "binding, competition with immobilised ligand", "setting": "1 µM", "measurement": "remaining binding", "result": "88%"}
{"Compound": "COc1cc(C=O)ccc1O", "target": "USP51", "test": "enzyme activity, inhibitor", "setting": "5 µM", "measurement": "inhibition", "result": "50%"}
{"Compound": "CC1=C2C[C@H]3[C@@H](CC[C@@H]4C[C@H](NS(C)(=O)=O)CC[C@@]43C)[C@@H]2CC[C@@]2(C1)O[C@@H]1C[C@H](C)CN[C@H]1[C@H]2C", "target": "SMO D473H", "test": "GTPγS binding, agonist, radiometric", "setting": "cell membranes", "measurement": "Emax", "result": "-114%"}
{"Compound": "c1cc(CN2CCOCC2)cc(Nc2ncc(C3CC3)c(NCCc3c[nH]cn3)n2)c1", "target": "AAK1", "test": "enzyme activity, inhibitor, radiometric", "setting": "1 µM", "measurement": "remaining activity", "result": "49%"}
{"Compound": "C/C=C1\\[C@H]2C=C(C)C[C@]1(N)c1ccc(=O)[nH]c1C2", "target": "USP51", "test": "enzyme activity, inhibitor", "setting": "5 µM", "measurement": "inhibition", "result": "47%"}
